Data as given in ChEMBL document CHEMBL1124238, “Methotrexate analogues. 32. Chain extension, alpha-carboxyl deletion, and gamma-carboxyl replacement by sulfonate and phosphonate: effect on enzyme binding and cell-growth inhibition” (J Med Chem, 1988).

Columns and labels:
[1] = test system: Folylpolyglutamate synthase (Mus musculus); assay: Inhibition of Folyl-polyglutamate synthase from mouse liver; design: concentration or dose not given beside the values; details: concentration not given here
Mus musculus = species on record: Mus musculus; assay: (§1) Inhibition of Folyl-polyglutamate synthase from mouse liver; details: concentration not given here
In short: (§2)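 Partially purified mouse liver enzyme, run at 37 °C for 1 h in Tris buffer pH 8.6 with 20 mM α-thioglycerol. The mixture held 1 mM [3H]-L-glutamic acid, 500 μM folic acid and 500 μM inhibitor. Activity is expressed as percent of untreated control. Ki,s comes from a slope replot of double-reciprocal 1/V versus 1/S plots, and was not determined where inhibition was below 30%.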

Dihydrofolate reductase = molecular target: T1, Dihydrofolate reductase (Mus musculus, UniProt P00375); assay: Inhibition of dihydrofolate reductase (DHFR) in mouse L1210 leukemia cells; type: cell-based
T1 sequence (P00375 whole entry): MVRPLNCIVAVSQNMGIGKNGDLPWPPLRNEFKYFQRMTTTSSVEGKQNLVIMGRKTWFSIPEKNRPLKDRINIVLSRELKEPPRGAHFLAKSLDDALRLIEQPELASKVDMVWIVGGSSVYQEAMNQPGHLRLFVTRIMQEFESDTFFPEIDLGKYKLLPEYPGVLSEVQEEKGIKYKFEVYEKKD

L1210 [2] = assay: Inhibition of cell growth against cultured L1210 leukemia cells in mouse; type: functional, cell-based
L1210 ( R81) = assay: (§3) Inhibition of cell growth against highly MTX- and AMT-resistant mutant L1210/R81; type: functional, cell-based; details: Mus musculus
[3] = as §1
In short: as §2

L1210 [4] = assay: as §3; type: functional, cell-based; details: Mus musculus

CN(Cc1cnc2nc(N)nc(N)c2n1)c1ccc(C(=O)NC(CCP(=O)(O)O)C(=O)O)cc1 (stereo not given)
inhibition [1]: 53%

CN(Cc1cnc2nc(N)nc(N)c2n1)c1ccc(C(=O)NCCCCS(=O)(=O)O)cc1
inhibition [1]: 26%

CN(Cc1cnc2nc(N)nc(N)c2n1)c1ccc(C(=O)NC(CCS(=O)(=O)O)C(=O)O)cc1 (stereo not given)
inhibition [1]: 59%

CN(Cc1cnc2nc(N)nc(N)c2n1)c1ccc(C(=O)NCS(=O)(=O)O)cc1
inhibition [1]: 19%

CN(Cc1cnc2nc(N)nc(N)c2n1)c1ccc(C(=O)NCCS(=O)(=O)O)cc1
inhibition [1]: 22%

Nc1nc(N)c2nc(CNc3ccc(C(=O)NC(CCCP(=O)(O)O)C(=O)O)cc3)cnc2n1 (stereo not given)
inhibition (Mus musculus): 52% | IC50 (Dihydrofolate reductase): 83 nM | IC50 (L1210 [2]): 120 nM | IC50 (L1210 ( R81)): > 460000 nM | Ki [3]: 124000 nM

Nc1nc(N)c2nc(CNc3ccc(C(=O)NC(CP(=O)(O)O)C(=O)O)cc3)cnc2n1 (stereo not given)
inhibition (Mus musculus): 22% | IC50 (Dihydrofolate reductase): 550 nM | IC50 (L1210 [2]): 250 nM | IC50 (L1210 [4]): 390000 nM | Ki [3]: 900000 nM

CN(Cc1cnc2nc(N)nc(N)c2n1)c1ccc(C(=O)NCCP(=O)(O)O)cc1
inhibition [1]: 22%

Nc1nc(N)c2nc(CNc3ccc(C(=O)NC(CCCCP(=O)(O)O)C(=O)O)cc3)cnc2n1 (stereo not given)
inhibition (Mus musculus): 44% | IC50 (Dihydrofolate reductase): 67 nM | IC50 (L1210 [2]): 130 nM | IC50 (L1210 ( R81)): > 280000 nM | Ki [3]: 155000 nM

CN(Cc1cnc2nc(N)nc(N)c2n1)c1ccc(C(=O)NCCCP(=O)(O)O)cc1
inhibition [1]: 16%

CN(Cc1cnc2nc(N)nc(N)c2n1)c1ccc(C(=O)NCCCS(=O)(=O)O)cc1
inhibition [1]: 18%

CCOP(=O)(O)CCCNC(=O)c1ccc(N(C)Cc2cnc3nc(N)nc(N)c3n2)cc1
inhibition [1]: 9%

Nc1nc(N)c2nc(CNc3ccc(C(=O)NC(CCS(=O)(=O)O)C(=O)O)cc3)cnc2n1 (stereo not given)
inhibition [1]: 77%

Nc1nc(N)c2nc(CNc3ccc(C(=O)NC(CCP(=O)(O)O)C(=O)O)cc3)cnc2n1 (stereo not given)
inhibition (Mus musculus): 100% | IC50 (Dihydrofolate reductase): 63 nM | IC50 (L1210 [2]): 67 nM | IC50 (L1210 ( R81)): 240000 nM | Ki [3]: 8400 nM
